Source: paper PMC4408243 (Biochimica et biophysica acta, 2015)
Substitutions are numbered along the chain they refer to. Values joined by “and” are separate entries in the source; they are usually repeats but may differ in a detail not shown here. Identical values can stand only once. Marks after values point to notes of the source that are not given here.

Key:
[1] = biological target: T1, human WT FABP1 T94T (Homo sapiens, UniProt P07148); assay: NBD-cholesterol fluorescence binding assay
T1 sequence (P07148 1-127): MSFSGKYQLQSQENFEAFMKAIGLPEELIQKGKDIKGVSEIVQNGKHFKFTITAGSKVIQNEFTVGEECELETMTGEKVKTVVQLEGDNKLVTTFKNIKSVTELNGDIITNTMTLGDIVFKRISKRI
Summary of the method: (§1)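 Recombinant FABP1 was titrated into NBD-cholesterol held at 20 nM, below its critical micellar concentration; human proteins ran 0–3.6 μM. Excitation was 490 nm and emission spectra were taken at 515–600 nm, 24°C. Emission maxima came from spectral analysis. Kd and Bmax were obtained by fitting the binding curve to a hyperbola. Data are mean ± SE, n = 3–5.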

[2] = biological target: T2, rat FABP1 (Rattus norvegicus, UniProt P02692); assay: NBD-cholesterol fluorescence binding assay
T2 sequence (P02692 1-127): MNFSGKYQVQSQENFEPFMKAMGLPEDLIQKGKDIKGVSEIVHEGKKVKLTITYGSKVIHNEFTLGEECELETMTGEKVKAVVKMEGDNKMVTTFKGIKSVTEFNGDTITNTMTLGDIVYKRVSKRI
Summary of the method: as §1

[3] = biological target: T3, human FABP1 T94A variant (Homo sapiens, UniProt P07148, T94A); assay: NBD-cholesterol fluorescence binding assay
T3 sequence (P07148 1-127 T94A): T1 sequence (P07148 1-127) with T94A
Summary of the method: as §1

[4] = biological target: T4, human WT FABP1 (Homo sapiens, UniProt P07148); assay: Isothermal titration calorimetry; format: binding
T4 sequence (P07148 1-127): T1 sequence (P07148 1-127)

[5] = aqueous; cited from earlier work
[6] = biological target: T2, rat FABP1; assay: Isothermal titration calorimetry; format: binding
[7] = biological target: T5, human T94A variant FABP1 (Homo sapiens, UniProt P07148, T94A); assay: Isothermal titration calorimetry; format: binding
T5 sequence (P07148 1-127 T94A): T1 sequence (P07148 1-127) with T94A

[8] = NBD-cholesterol 20nM bound to protein, excitation 490 nm, 24°C
[9] = NBD-cholesterol 20nM, FABP1 0–3.6 μM, hyperbola fit
[10] = NBD-cholesterol 20nM, FABP1 0–3.6 μM, hyperbola fit, 24°C

**Q.** Which results are given for C[C@H](CNc1ccc([N+](=O)[O-])c2nonc12)[C@H]1CC[C@H]2[C@@H]3CC=C4C[C@@H](O)CC[C@]4(C)[C@H]3CC[C@]12C [NBD-cholesterol, 22-(N-(7-nitrobenz-2-oxa-1,3-diazol-4-yl)-amino)-23, 24-bisnor-5-cholen-3β-ol]?
**A.** Emission max [1, 8]: 544 nm and 543.9 ± 0.5 ^d nm; Bmax (fluorescence intensity at saturation) [1, 9]: 72.4 ± 7.7 A.U.; Kd [1, 10]: 1770 ± 430 nM; blue shift of emission maximum, bound versus aqueous buffer ([1]; normalized spectra): ~21 nm; Emission max [2, 8]: 540.7 ± 0.7 nm; Bmax (fluorescence intensity at saturation) [2, 9]: 68.2 ± 7.1 A.U.; Kd [2, 10]: 480 ± 120 nM; fold higher affinity for NBD-cholesterol than WT [3]: more than 3 fold; fold lower Kd than WT FABP1 T94T [3]: 3.5 fold; maximal fluorescence intensity lower than when bound to WT FABP1 T94T [3]: ~40%; shift of maximum emission, T94A variant compared to WT FABP1 T94T [3]: 5 nm; Emission max [3, 8]: 549 nm and 548.9 ± 1.0 ^d, ^e nm; Bmax (fluorescence intensity at saturation) [3, 9]: 43.4 ± 3.3 ^d, ^e A.U.; Kd [3, 10]: 510 ± 150 nM

**Q.** Which results are given for CC(C)CCC[C@@H](C)[C@H]1CC[C@H]2[C@@H]3CC=C4C[C@@H](O)CC[C@]4(C)[C@H]3CC[C@]12C [cholesterol]?
**A.** Kd [4]: 1300 ± 400 nM; TΔS ([4]; ITC, 25 °C, pH 8.0): 5.02 ± 0.48 kcal/mol; n, binding stoichiometry ([4]; ITC, 25 °C, pH 8.0): 0.8 ± 0.2 mol/mol; ΔG, Gibbs free energy change ([4]; ITC, 25 °C, pH 8.0): -9.08 ± 0.72 kcal/mol; ΔH, enthalpy change ([4]; ITC, 25 °C, pH 8.0): -4.06 ± 0.48 kcal/mol; critical micellar concentration [5]: ~30 nM; Kd [6]: 600 ± 200 nM; TΔS ([6]; ITC, 25 °C, pH 8.0): 5.98 ± 0.72 kcal/mol; n, binding stoichiometry ([6]; ITC, 25 °C, pH 8.0): 0.9 ± 0.1 mol/mol; ΔG, Gibbs free energy change ([6]; ITC, 25 °C, pH 8.0): -9.8 ± 0.48 kcal/mol; ΔH, enthalpy change ([6]; ITC, 25 °C, pH 8.0): -3.59 ± 0.24 kcal/mol; Kd [7]: 500 ± 100 nM; TΔS ([7]; ITC, 25 °C, pH 8.0): 5.26 ± 0.24 kcal/mol; n, binding stoichiometry ([7]; ITC, 25 °C, pH 8.0): 0.7 ± 0.2 mol/mol; ΔG, Gibbs free energy change ([7]; ITC, 25 °C, pH 8.0): -10.8 ± 0.72 kcal/mol; ΔH, enthalpy change ([7]; ITC, 25 °C, pH 8.0): −23 ± 4 ^b kJ/mol; fold higher cholesterol-binding affinity than WT FABP1 T94T ([7]; NBD-cholesterol fluorescence and cholesterol ITC binding assays): 3 fold
